Laboratory results as given in ChEMBL document CHEMBL3588763, “Styryl-N-phenyl-N'-(2-chloroethyl)ureas and styrylphenylimidazolidin-2-ones as new potent microtubule-disrupting agents using combretastatin A-4 as model” (Eur J Med Chem, 2015).
The source made the active and inactive calls. The calls are words filed in the database; no cut-off is given here.

Assays:
HT-29 = test: Antiproliferative activity against human HT-29 cells assessed as cell growth inhibition after 48 hrs by sulforhodamine B assay; type: functional, cell-based; details: HT-29, 48 h
Summary of the method: (§1)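 NCI-style SRB screen with minor changes. Cells seeded per well in DMEM with 5% FBS: HT-29 4.0 x 10^3, M21 3.0 x 10^3, MCF-7 2.5 x 10^3, HT-1080 2.5 x 10^3. After 24 h, serially diluted drug was added at 50 µM to 1 nM final, DMSO <0.5%, for 48 h. Fixed with cold TCA, stained with SRB, read at 530–568 nm against plates fixed on treatment day. At least two experiments in triplicate, CV <10%.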

M21 [1] = test: Antiproliferative activity against human M21 cells assessed as cell growth inhibition after 48 hrs by sulforhodamine B assay; type: functional, cell-based; details: M21, 48 h; summary of the method: as §1
MCF7 = test: Antiproliferative activity against human MCF7 cells assessed as cell growth inhibition after 48 hrs by sulforhodamine B assay; type: functional, cell-based; details: MCF7, 48 h; summary of the method: as §1
[2] = Antiproliferative activity against human HT1080 cells assessed as cell growth inhibition after 48 hrs by sulforhodamine B assay; type: functional, cell-based; details: HT-1080, 48 h
M21 [3] = test: Induction of cell cycle arrest in human M21 cells assessed as cells accumulation at subG1 phase at 63 nM after 24 hrs by flow cytometry (reference value: 1.2%); type: functional
M21 [4] = test: Induction of cell cycle arrest in human M21 cells assessed as cells accumulation at G0/G1 phase at 63 nM after 24 hrs by flow cytometry (reference value: 54.5%); type: functional
M21 [5] = test: Induction of cell cycle arrest in human M21 cells assessed as cells accumulation at S phase at 63 nM after 24 hrs by flow cytometry (reference value: 22.2%); type: functional
M21 [6] = test: Induction of cell cycle arrest in human M21 cells assessed as cells accumulation at G2/M phase at 63 nM after 24 hrs by flow cytometry (reference value: 22.1%); type: functional
[7] = molecular target: T1, Tubulin beta (Homo sapiens) (UniProt P68371+Q9H4B7+Q13509+P04350+Q3ZCM7+P07437+Q13885+Q9BVA1+Q9BUF5+A6NNZ2); test: Inhibition of N,N-ethylene-bis(iodoacetamide) binding to Tubulin beta colchicines-binding site in human M21 cells assessed as adduct formation at 410 nM by Western blot analysis; type: cell-based
[8] = molecular target: T1, Tubulin beta (Homo sapiens); test: Inhibition of N,N-ethylene-bis(iodoacetamide) binding to Tubulin beta colchicines-binding site in human M21 cells assessed as adduct formation at 910 nM by Western blot analysis; type: cell-based
[9] = molecular target: T1, Tubulin beta (Homo sapiens); test: Inhibition of N,N-ethylene-bis(iodoacetamide) binding to Tubulin beta colchicines-binding site in human M21 cells assessed as adduct formation at 2500 nM by Western blot analysis; type: cell-based
M21 [10] = test: Induction of microtubule depolymerization and cytoskeleton disruption in human M21 cells at 63 nM after 16 hrs by immunofluorescence assay
M21 [11] = test: Induction of cell cycle arrest in human M21 cells assessed as cells accumulation at subG1 phase at 10 nM after 24 hrs by flow cytometry (reference value: 1.2%); type: functional
M21 [12] = test: Induction of cell cycle arrest in human M21 cells assessed as cells accumulation at G0/G1 phase at 10 nM after 24 hrs by flow cytometry (reference value: 54.5%); type: functional
M21 [13] = test: Induction of cell cycle arrest in human M21 cells assessed as cells accumulation at S phase at 10 nM after 24 hrs by flow cytometry (reference value: 22.2%); type: functional
M21 [14] = test: Induction of cell cycle arrest in human M21 cells assessed as cells accumulation at G2/M phase at 10 nM after 24 hrs by flow cytometry (reference value: 22.1%); type: functional
M21 [15] = test: Induction of microtubule depolymerization and cytoskeleton disruption in human M21 cells at 10 nM after 16 hrs by immunofluorescence assay
M21 [16] = test: Induction of cell cycle arrest in human M21 cells assessed as cells accumulation at subG1 phase at 46 nM after 24 hrs by flow cytometry (reference value: 1.2%); type: functional
M21 [17] = test: Induction of cell cycle arrest in human M21 cells assessed as cells accumulation at G0/G1 phase at 46 nM after 24 hrs by flow cytometry (reference value: 54.5%); type: functional
M21 [18] = test: Induction of cell cycle arrest in human M21 cells assessed as cells accumulation at S phase at 46 nM after 24 hrs by flow cytometry (reference value: 22.2%); type: functional
M21 [19] = test: Induction of cell cycle arrest in human M21 cells assessed as cells accumulation at G2/M phase at 46 nM after 24 hrs by flow cytometry (reference value: 22.1%); type: functional
M21 [20] = test: Induction of microtubule depolymerization and cytoskeleton disruption in human M21 cells at 46 nM after 16 hrs by immunofluorescence assay
M21 [21] = test: Induction of cell cycle arrest in human M21 cells assessed as cells accumulation at subG1 phase at 3100 nM after 24 hrs by flow cytometry (reference value: 1.2%); type: functional
M21 [22] = test: Induction of cell cycle arrest in human M21 cells assessed as cells accumulation at G0/G1 phase at 3100 nM after 24 hrs by flow cytometry (reference value: 54.5%); type: functional
M21 [23] = test: Induction of cell cycle arrest in human M21 cells assessed as cells accumulation at S phase at 3100 nM after 24 hrs by flow cytometry (reference value: 22.2%); type: functional
M21 [24] = test: Induction of cell cycle arrest in human M21 cells assessed as cells accumulation at G2/M phase at 3100 nM after 24 hrs by flow cytometry (reference value: 22.1%); type: functional
[25] = molecular target: T1, Tubulin beta (Homo sapiens); test: Binding affinity to Tubulin beta in human M21 cells assessed as tubulin acylation at 1500 nM after 24 hrs by electrophoretic mobility shift assay; type: cell-based
[26] = molecular target: T1, Tubulin beta (Homo sapiens); test: Binding affinity to Tubulin beta in human M21 cells assessed as tubulin acylation at 3100 nM after 24 hrs by electrophoretic mobility shift assay; type: cell-based
M21 [27] = test: Induction of microtubule depolymerization and cytoskeleton disruption in human M21 cells at 3100 nM after 16 hrs by immunofluorescence assay
M21 [28] = test: Induction of cell cycle arrest in human M21 cells assessed as cells accumulation at subG1 phase at 24 nM after 24 hrs by flow cytometry (reference value: 1.2%); type: functional
M21 [29] = test: Induction of cell cycle arrest in human M21 cells assessed as cells accumulation at G0/G1 phase at 24 nM after 24 hrs by flow cytometry (reference value: 54.5%); type: functional
M21 [30] = test: Induction of cell cycle arrest in human M21 cells assessed as cells accumulation at S phase at 24 nM after 24 hrs by flow cytometry (reference value: 22.2%); type: functional
M21 [31] = test: Induction of cell cycle arrest in human M21 cells assessed as cells accumulation at G2/M phase at 24 nM after 24 hrs by flow cytometry (reference value: 22.1%); type: functional
M21 [32] = test: Induction of microtubule depolymerization and cytoskeleton disruption in human M21 cells at 24 nM after 24 hrs by immunofluorescence assay; type: functional, cell-based
M21 [33] = test: Induction of cell cycle arrest in human M21 cells assessed as cells accumulation at subG1 phase at 760 nM after 24 hrs by flow cytometry (reference value: 1.2%); type: functional
M21 [34] = test: Induction of cell cycle arrest in human M21 cells assessed as cells accumulation at G0/G1 phase at 760 nM after 24 hrs by flow cytometry (reference value: 54.5%); type: functional
M21 [35] = test: Induction of cell cycle arrest in human M21 cells assessed as cells accumulation at S phase at 760 nM after 24 hrs by flow cytometry (reference value: 22.2%); type: functional
M21 [36] = test: Induction of cell cycle arrest in human M21 cells assessed as cells accumulation at G2/M phase at 760 nM after 24 hrs by flow cytometry (reference value: 22.1%); type: functional
M21 [37] = test: Induction of microtubule depolymerization and cytoskeleton disruption in human M21 cells at 760 nM after 16 hrs by immunofluorescence assay

For O=C1NCCN1c1ccc(/C=C\c2cccc(Cl)c2)cc1, the IC50 (HT-29) was 25 nM, the IC50 (M21 [1]) was 27 nM and the IC50 (MCF7) was 38 nM. It also gave an IC50 [2] of 35 nM, an Activity (M21 [3]) of 13.6% and an Activity (M21 [4]) of 17.4%. For the same compound, the Activity (M21 [5]) was 13.9%, the Activity (M21 [6]) was 55.1% and the inhibition [7] was “Active”. For the same compound, the inhibition [8] was “Active”, the inhibition [9] was “Active” and the Activity (M21 [10]) was “Active”.

In the case of COc1ccc(/C=C\c2cc(OC)c(OC)c(OC)c2)cc1O [COMBRETASTATIN A4], the IC50 (HT-29) is reported as 560 nM, the IC50 (M21 [1]) is reported as 1.6 nM and the IC50 (MCF7) is reported as 2.1 nM. It also gave an Activity (M21 [11]) of 7.5%, an Activity (M21 [12]) of 4.5% and an Activity (M21 [13]) of 6.6%. The Activity (M21 [14]) was 91.4% and the Activity (M21 [15]) was “Active”.

Compound Cc1cc(C)cc(/C=C\c2ccc(N3CCNC3=O)cc2)c1 has an IC50 (HT-29) of 8.4 nM, an IC50 (M21 [1]) of 10 nM and an IC50 (MCF7) of 23 nM. The IC50 [2] was 15 nM, the Activity (M21 [16]) was 8.2% and the Activity (M21 [17]) was 5.4%. For the same compound, the Activity (M21 [18]) was 8%, the Activity (M21 [19]) was 78.4% and the inhibition [7] was “Active”. The inhibition [8] was “Active”, the inhibition [9] was “Active” and the Activity (M21 [20]) was “Active”.

Work on CCNC(=O)Nc1ccc(/C=C/c2cc(OC)c(OC)c(OC)c2)cc1 yielded an IC50 (HT-29) of 12000 nM, an IC50 (M21 [1]) of 29000 nM and an IC50 (MCF7) of 17000 nM. It also gave an IC50 [2] of 16000 nM.

In the case of Cc1cc(C)cc(/C=C\c2ccc(NC(=O)NCCCl)cc2)c1, the IC50 (HT-29) is reported as 510 nM, the IC50 (M21 [1]) is reported as 710 nM and the IC50 (MCF7) is reported as 860 nM. It also gave an IC50 [2] of 700 nM, an Activity (M21 [21]) of 12.5% and an Activity (M21 [22]) of 5.7%. For the same compound, the Activity (M21 [23]) was 13.2%, the Activity (M21 [24]) was 68.6% and the Activity [25] was “Active”. For the same compound, the Activity [26] was “Active” and the Activity (M21 [27]) was “Active”.

Work on CCNC(=O)Nc1ccc(/C=C\c2cccc(Cl)c2)cc1 yielded an IC50 (HT-29) of 26000 nM, an IC50 (M21 [1]) of 35000 nM and an IC50 (MCF7) of 32000 nM. The IC50 [2] was 31000 nM.

Compound Cc1cc(C)cc(/C=C/c2ccc(N3CCNC3=O)cc2)c1 has an IC50 (HT-29) of 14000 nM, an IC50 (M21 [1]) of 17000 nM and an IC50 (MCF7) of 16000 nM. The IC50 [2] was over 20000 nM.

With COc1cc2c(c(OC)c1OC)-c1ccc(OC)c(=O)cc1[C@@H](NC(C)=O)CC2 [COLCHICINE] the Activity (M21 [28]) was 2.4%, the Activity (M21 [29]) was 27.9% and the Activity (M21 [30]) was 11.8%. The Activity (M21 [31]) was 57.9% and the Activity (M21 [32]) was “Active”.

With O=C(NCCCl)Nc1ccc(/C=C\c2cccc(Cl)c2)cc1 the IC50 (HT-29) was 130 nM, the IC50 (M21 [1]) was 170 nM and the IC50 (MCF7) was 200 nM. The IC50 [2] was 170 nM, the Activity (M21 [33]) was 2.2% and the Activity (M21 [34]) was 2.1%. The Activity (M21 [35]) was 3.7%, the Activity (M21 [36]) was 92% and the Activity [25] was “Active”. The Activity [26] was “Active” and the Activity (M21 [37]) was “Active”.

With CCNC(=O)Nc1ccc(/C=C/c2cccc(Cl)c2)cc1 the IC50 (HT-29) was over 20000 nM, the IC50 (M21 [1]) was over 20000 nM and the IC50 (MCF7) was 20000 nM. The IC50 [2] was over 20000 nM.
